# In the library only some 3.1% were active in any assay of this set; here they are far more common.
# HIV Env fusion: inhibitors of HIV Env-mediated cell fusion; HeLa-JRFL Env/CEM21 cell fusion, luciferase; inhibition, % at 12.3 µM; hit rate 1.1% among 360,000;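 active = mean replicate inhibition score of at least 50 and every replicate individually at or above 50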;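 note: 0% = plate neutral controls and 100% = maraviroc near 300 nM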
# FGF22 binding: shifts melting point of recombinant human FGF22; recombinant FGF22 thermal shift, SYPRO orange fluorescence; percent of sucrose octasulfate shift, DMSO zero; Q9HCT0; activity (Tm shift, normalised), % at 9.99 µM; hit rate 1.5% among 340,000;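 active = mean Tm shift, scaled 0 neutral to 100 positive control, at about 1.3% or above, every replicate too, limit read from the data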
# Target sequence (Q9HCT0 whole entry, looked up): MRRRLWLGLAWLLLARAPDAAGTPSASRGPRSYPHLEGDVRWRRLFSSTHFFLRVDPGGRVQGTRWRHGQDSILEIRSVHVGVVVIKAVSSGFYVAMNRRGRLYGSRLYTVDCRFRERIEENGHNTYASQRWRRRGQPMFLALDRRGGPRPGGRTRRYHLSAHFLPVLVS
# EWS-Fli inh: inhibitors of EWS/Fli oncoprotein transcriptional activity. hit rate 0.67% among 350,000. A673 NR0B1-luciferase reporter, viability-normalised. inhibition, % at 12.6 µM;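 active = mean inhibition of at least 50% after viability correction, with every replicate also passing that limit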;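 note: firefly luciferase signal divided by Alamar Blue viability fluorescence both relative to DMSO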
# PAX8 reporter: inhibitors of PAX8 transcriptional activity in RMG-I cells; RMG-I TPO-luciferase reporter, SteadyGlo, 24 h; inhibition, % at 12.6 µM; hit rate 1.2% among 360,000; AID 652154;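 active = mean replicate inhibition at least 60% with every replicate also reaching 60%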;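 note: luciferase light reporting Pax8 driven TPO promoter activity; plate controls were median of neutral control wells for no effect and mitoxantrone controls for full effect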
# FN deposit inh: fibronectin deposition inhibition | AID 743247 | inhibition, % at 12.6 µM | hit rate 0.086% among 350,000 | AH1F fibroblasts, Alexa488-fibronectin deposition fluorescence, overnight;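 active = mean inhibition across replicates of 30% or more, regardless of how many single replicates reach that level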;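 note: positive control wells lacked labelled fibronectin entirely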
#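 Test system: AH1F fibroblast monolayer depositing Alexa488-labelled fibronectin into matrix. Input: 10000 cells per well. Technique: fluorescence, ex 485 nm, em 525 nm. Buffer or medium: DMEM plus 2% serum, read in PBS. Timing: 1 h cell adhesion before compound, then overnight fibronectin incubation. Compound: single dose, pinned. Read-out basis: inhibition from reduced deposited-fibronectin fluorescence.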
# PGC1a acetyl inh: PGC1a acetylation modulation, inhibitor mode. U2OS PGC1a acetylation, AlphaScreen anti-acetyl-lysine; with virally co-expressed GCN5 acetyltransferase. inhibition, % at 15.6 µM. hit rate 0.17% among 350,000. AID 651687;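 active = every replicate shows inhibition of at least 40%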;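 note: 0% = neutral control wells and 100% = positive control wells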
# * hit, by the source's call; i = inactive; ? = inconclusive; . = no result given; [ ] = another dose, or the depositor's remark.
SMILES,HIV Env fusion,FGF22 binding,EWS-Fli inh,PAX8 reporter,FN deposit inh,PGC1a acetyl inh
C=CCC[C@H](Cc1ccc(F)cc1)C(=O)OC[C@@H](Cc1c[nH]c2ccccc12)NC(=O)[C@H](CC=C)CC(=O)N(CCO)Cc1ccccc1,-150.1,-0.1,6.0,76.7*,-7.0,-5.7
CCCC(=O)Nc1ccc2c(c1)C(=O)N(C)C[C@H](OC)[C@@H](C)CN(Cc1ccc(-c3ccccn3)cc1)[C@H](C)CO2,.,0.1,3.2,-40.2,10.8,-0.4
O=C(C1CC1)N1CC(=O)N2[C@H](CO)[C@H](c3ccc(C#Cc4cccc(F)c4)cc3)[C@@H]2C1,.,.,-4.4,-6.6,-3.8,-16.4
O=C(C[C@H]1C=C[C@H](NC(=O)CCN2CCCCC2)[C@@H](CO)O1)Nc1ccc(-c2ccccc2)cc1,2.9[16.7 µM],0.0,-9.1,-4.5,-1.9,-1.3
C[C@@H]1CN([C@H](C)CO)C(=O)c2cc(NC(=O)Nc3ccc(C(F)(F)F)cc3)ccc2O[C@@H](C)CCCCO[C@@H]1CN(C)C(=O)NC1CCCCC1,-41.8[16.7 µM],0.4,2.2,85.9*,.,3.8
CCCC(=O)Nc1ccc2c(c1)C(=O)N(C)C[C@@H](OC)[C@H](C)CN(Cc1ccc(-c3ccccn3)cc1)[C@H](C)CO2,.,0.0,3.2,75.8*,1.2,0.5
COc1ccc(S(=O)(=O)N2CCCCC2)cc1NC(=O)CCCOc1ccc(C)cc1,70.5*,-0.2,8.9,22.3,-3.6,2.7
COc1ccc(-c2cc3ccc(OC)cc3cn2)cc1,-70.4,0.1,57.6*,18.5,-13.1,.
COc1cc(C(=O)Nc2ccc(S(=O)(=O)N3CCc4ccccc43)cc2)cc(OC)c1OC,27.4,.,.,.,8.9,-14.0
C[C@H](CO)N1C[C@H](C)[C@H](CN(C)C(=O)C2CCCCC2)Oc2cc(Br)ccc2S1(=O)=O,55.2*[16.7 µM],.,-1.5,.,-23.9,-2.7
COc1ccc(-n2nc(C(N)=O)c(O)cc2=O)cc1,10.2,0.1,5.3,-5.8,4.6,3.2
COc1ccccc1C#Cc1ccc([C@H]2[C@@H](C#N)N(C(=O)C3CCC3)[C@@H]2CO)cc1,-13.1[16.7 µM],-0.4,-1.0,3.9,9.6,-8.0
Cc1cc(C)n2nc(C(=O)OCC(=O)c3ccccc3)nc2n1,.,0.1,4.0,-13.2,-5.1,.
Cc1ccc(/C=C/C(=O)Nc2ccc([N+](=O)[O-])cc2)o1,.,0.2,-20.7,.,.,-6.0
O=C(NCCOc1ccccc1)c1cc([N+](=O)[O-])ccc1N1CCOCC1,2.3,-0.2,57.6*,18.0,-21.9,7.9
C[C@@H]1CN([C@@H](C)CO)C(=O)c2cc(NC(=O)CCCN(C)C)ccc2O[C@H]1CN(C)Cc1ccc(Oc2ccccc2)cc1,5.0[16.7 µM],-2.0,.,2.8,.,-5.6
CC(C)NC(=O)Nc1ccc2c(c1)C(=O)N([C@H](C)CO)C[C@@H](C)[C@H](CN(C)Cc1ccc(C(F)(F)F)cc1)OCCCC[C@@H](C)O2,74.7*[16.7 µM],-0.5,14.4,1.9,4.4,-12.7
C[C@H](CO)N1C[C@H](C)[C@H](CN(C)Cc2ccc(C(F)(F)F)cc2)Oc2ccc(NC(=O)CCC(F)(F)F)cc2CC1=O,.,-0.4,9.7,-5.3,1.7,-7.8
Cc1ccc(-c2ccc3c(c2)O[C@H](CN(C)Cc2cccnc2)[C@@H](C)CN([C@H](C)CO)S3(=O)=O)cc1,78.5*[16.7 µM],-0.2,62.6*,.,14.9,-10.4
O=[N+]([O-])c1ccc(N2CCN(Cc3ccccc3)CC2)c2c1no[n+]2[O-],-314.6,0.1,48.6,98.9*,.,16.4
COc1ccc(NC(=O)Nc2ccc3c(c2)CC(=O)N([C@@H](C)CO)C[C@H](C)[C@H](CN(C)S(=O)(=O)c2cccs2)O3)cc1,75.3*[16.7 µM],.,-10.6,19.6,-5.6,4.7
COc1ccccc1NC(=O)N1[C@@H]2CNC[C@H]1C2c1ccc(-c2cccc(C#N)c2)cc1 (some centres undefined),.,.,.,.,-1.7,4.1
Nc1nnnn1/N=C/C(Br)=C/c1ccccc1,i,.,.,93.0*,-4.6,-42.8
S=C(NCCc1ccc(Cl)cc1)NC1CC1,-16.7,44.1*,-33.6,-6.0,-2.6,.
C=CCC[C@@H](Cc1ccc(F)cc1)C(=O)OC[C@H](Cc1c[nH]c2ccccc12)NC(=O)[C@H](CC=C)CC(=O)NCCO,21.2,0.1,6.6,27.3,-2.6,4.8
SMILES,HIV Env fusion,FGF22 binding,EWS-Fli inh,PAX8 reporter,FN deposit inh,PGC1a acetyl inh
CC(C)NC(=O)N(C)C[C@H]1Oc2ccc(NC(=O)CCN3CCOCC3)cc2C(=O)N([C@@H](C)CO)C[C@H]1C,2.9[16.7 µM],-0.6,-0.3,-7.2,.,-9.5
O=C(NCc1ccco1)C1CC(c2cc(C(F)(F)F)cc(C(F)(F)F)c2)=NO1 (centres undefined),-241.2,-0.1,75.0*,5.3,2.5,.
C[C@@H]1CN([C@H](C)CO)C(=O)Cc2cc(NS(=O)(=O)c3ccc(Cl)cc3)ccc2O[C@H]1CN(C)C(=O)Nc1cccc2ccccc12,22.0[16.7 µM],0.0,12.9,.,.,-1.1
O=P(c1ccccc1)(c1ccccc1)C(c1ccccn1)P(=O)(c1ccccc1)c1ccccc1,66.4*,-0.4,7.8,-12.5,5.0,-9.6
CCOc1cc(C(=O)OC(C)C(=O)Nc2ncc(Cl)cc2Cl)ccc1OCC(=O)N1CCOCC1 (centres undefined),14.3,43.5*,5.3,14.0,-7.7,.
CC(C)CC#Cc1cnc2c(c1)C(=O)N([C@H](C)CO)C[C@@H](C)[C@H](CN(C)Cc1ccccn1)O2,7.8[16.7 µM],0.2,-1.6,.,-17.4,-4.0
COCCNS(=O)(=O)c1ccc2c(c1)C(=NO)c1cc(S(=O)(=O)NCCOC)ccc1-2,-16.6,0.1,17.5,23.4,1.1,-0.6
C[C@H]1CN([C@@H](C)CO)C(=O)c2cccc(NC(=O)c3ccc(-c4nccs4)cc3)c2O[C@H]1CN(C)Cc1ccc(-c2ccccc2)cc1,24.2[16.7 µM],-0.5,13.2,62.7*,.,23.3
C[C@]12CCC3C(CC[C@H]4CC(O)CC[C@]34C)C1CC/C2=N/O (some centres undefined),-20.6,1.1,2.0,28.3,3.7,25.9
Cc1noc(C)c1CSCC(=O)Nc1nc(-c2ccc(F)c(F)c2)cs1,61.5*,-0.3,10.9,-0.2,.,.
O=C(CCCN1C(=O)/C(=C/c2ccccc2Cl)SC1=S)NNC(=O)c1ccncc1,17.1,0.2,?,1.0,3.2,.
COc1ccc(S(=O)(=O)N[C@@H]2CC[C@H](CCn3cc(C(C)C)nn3)O[C@@H]2CO)cc1,-10.9[16.7 µM],0.1,-9.7,-2.9,2.8,-4.3
C[C@H]1CN([C@@H](C)CO)C(=O)c2cccc(NC(=O)NC3CCCCC3)c2O[C@H]1CN(C)S(C)(=O)=O,.,0.0,-3.1,6.1,.,1.9
O=C(Cc1ccc(Cl)cc1)c1c[nH]c(C(=O)NCc2cccnc2)c1,7.8,0.4,65.8*,-2.3,.,-64.6
